From ChEMBL document CHEMBL2440109, “Synthesis and antimycobacterial activity of isoniazid derivatives from renewable fatty acids” (2013)
In brackets after ≈: the same amount, converted by molar mass.

Key:
Format in all cases: functional
[1] = system: Mycobacterium tuberculosis; test: Antimycobacterial activity against isoniazid-resistant Mycobacterium tuberculosis 1896HF harboring inhA mutant after 7 days by REMA assay
Outline: (§1)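 MIC by resazurin microtiter assay. Bacteria suspended in sterile water with glass beads, vortexed, turbidity set to McFarland tube 1 (3.2 × 10^6 CFU/mL), then diluted 1:20 in Middlebrook 7H9. Incubated 37 °C for 7 days, resazurin added, further 2 days at 37 °C. MIC read from colour change.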

[2] = system: Mycobacterium tuberculosis; test: Antimycobacterial activity against isoniazid-resistant Mycobacterium tuberculosis ATCC 35822 harboring katG mutant after 7 days by REMA assay
Outline: as §1, with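 “7H9. Compounds in DMSO, two-fold serial dilutions (100.0-3.2 µg/mL) in 7H9 with 10% OADC.” for “7H9.”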

[3] = system: Mycobacterium tuberculosis; test: Antimycobacterial activity against rifampicin-resistant Mycobacterium tuberculosis ATCC 35338 harboring rpoB His-526-Tir gene mutant after 7 days by REMA assay
Outline: as §1, with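 “7H9. Compounds in DMSO, two-fold serial dilutions (100.0-3.2 µg/mL) in 7H9 with 10% OADC.” for “7H9.”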

Row | SMILES | MIC [1] | MIC [2] | MIC [3]
1 | CCCCCCCCCCCCCCCC(=O)NNC(=O)c1ccncc1 | 0.78 µg/mL (≈ 2.08 µM) | 0.125 µg/mL (≈ 0.333 µM) | 0.003 µg/mL (≈ 0.00799 µM)
2 | CCCCCCCCCCCCCCCCCC(=O)NNC(=O)c1ccncc1 | 3.12 µg/mL (≈ 7.73 µM) | 0.25 µg/mL (≈ 0.619 µM) | 0.003 µg/mL (≈ 0.00743 µM)
3 | CCCCCCCC/C=C\CCCCCCCC(=O)NNC(=O)c1ccncc1 | 1.56 µg/mL (≈ 3.88 µM) | 0.25 µg/mL (≈ 0.623 µM) | 0.003 µg/mL (≈ 0.00747 µM)
4 | CCCCCCCC/C=C/CCCCCCCC(=O)NNC(=O)c1ccncc1 | 6.25 µg/mL (≈ 15.6 µM) | >50 µg/mL | 0.0019 µg/mL (≈ 0.00473 µM)
5 | CCCCCC[C@@H](O)C/C=C\CCCCCCCC(=O)NNC(=O)c1ccncc1 | 12.5 µg/mL (≈ 29.9 µM) | 25 µg/mL (≈ 59.9 µM) | 0.015 µg/mL (≈ 0.0359 µM)
6 | CCCCC/C=C\C/C=C\CCCCCCCC(=O)NNC(=O)c1ccncc1 | 12.5 µg/mL (≈ 31.3 µM) | 2 µg/mL (≈ 5.01 µM) | 0.03 µg/mL (≈ 0.0751 µM)
7 | CC/C=C\C/C=C\C/C=C\CCCCCCCC(=O)NNC(=O)c1ccncc1 | 12.5 µg/mL (≈ 31.4 µM) | 25 µg/mL (≈ 62.9 µM) | 0.03 µg/mL (≈ 0.0755 µM)
8 | NNC(=O)c1ccncc1 [ISONIAZID] | 2 µg/mL (≈ 14.6 µM) | 2 µg/mL (≈ 14.6 µM) | 0.015 µg/mL (≈ 0.109 µM)
9 | CCCCCCCC/C=C\CCCCCCCC(=O)O [OLEIC ACID] | >100 µg/mL | >100 µg/mL | >100 µg/mL
10 | CCCCCCCC/C=C\CCCCCCCC(=O)NN [OLEOHYDRAZIDE] | >100 µg/mL | 50 µg/mL (≈ 169 µM) | 50 µg/mL (≈ 169 µM)
11 | CO[C@H]1/C=C/O[C@@]2(C)Oc3c(C)c(O)c4c(O)c(c(/C=N/N5CCN(C)CC5)c(O)c4c3C2=O)NC(=O)/C(C)=C\C=C\[C@H](C)[C@H](O)[C@@H](C)[C@@H](O)[C@@H](C)[C@H](OC(C)=O)[C@@H]1C [RIFAMPIN] | – | 0.03 µg/mL (≈ 0.0365 µM) | >2 µg/mL
